The values that follow come from ChEMBL document CHEMBL4725343, “Medicinal Chemistry Optimization of a Diaminopurine Chemotype: Toward a Lead for Trypanosoma brucei Inhibitors” (J Med Chem, 2020).

Data set [1] can be described thus: Distribution coefficient between octanol and aqueous buffer, logD of the compound in pH 7.4 buffer by UPLC-MS-based shake flask method. The data set is classed as physicochemical. The conditions noted are these: octanol/water.
Data set [2] in a line: Apparent permeability across apical to basolateral side in human Caco2 cells after 2 hrs. The data set is classed as ADME, cell-based. Particulars: caco-2, 2 h.
Data set [3] is described as follows: Apparent permeability across basolateral to apical side in human Caco2 cells after 2 hrs. The data set is classed as ADME, cell-based. The conditions noted are these: caco-2, 2 h.
The nature of data set [4]: Apparent permeability across apical to basolateral side in human Caco2 cells assessed as drug recovery after 2 hrs. The format is ADME, cell-based. Particulars: caco-2, 2 h.
Data set [5] can be described thus: Apparent permeability across basolateral to apical side in human Caco2 cells assessed as drug recovery after 2 hrs. The data set is classed as ADME, cell-based. Particulars: caco-2, 2 h.
A short description of data set [6]: Cmax in NMRI mouse at 10 mg/kg, ip measured up to […]rs on day 1 by LC-MS/MS analysis. Particulars: in vivo. Also noted: route intraperitoneal, dose 10 mg/kg. The data set is classed as ADME, organism-based. In outline:
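Female NMRI mice, uninfected (n=3), received a single ip dose of 10 mg/kg at 10 mL/kg, in 1% DMSO/99% of 20% (w/v) SBEβ-CD in water. Tail-vein blood was collected into K2EDTA at 0.0833 to 24 h and diluted with an equal volume of water. Samples underwent liquid–liquid extraction with nifedipine as internal standard, followed by LC-MS/MS.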

Data set [7] can be described thus: Cmax in ABT-treated NMRI mouse at 30 mg/kg, ip measured up to 6 hrs on day 1 by LC-MS/MS analysis. The data set is classed as ADME, organism-based. Also on record: route intraperitoneal, dose 30 mg/kg/day, time <=6. Particulars: in vivo. The procedure, abridged: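 Female NMRI mice, uninfected (n=3), were given ABT 50 mg/kg/day 1 h before each ip dose of 30 mg/kg/day, in a vehicle of 4% DMSO and 20% Captisol, as a 0.2 mL injection. Blood was sampled at 0.5, 2, 4 and 6 h on day 1. Samples underwent liquid–liquid extraction with nifedipine as internal standard, followed by LC-MS/MS.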

Data set [8] in a line: Cmax in ABT-treated NMRI mouse infected with Trypanosoma brucei brucei STIB795 at 30 mg/kg, ip measured up to 6 hrs on day 1 by LC-MS/MS analysis. The data set is classed as ADME, organism-based. Also noted: route intraperitoneal, dose 30 mg/kg/day, time <=6. Particulars: in vivo. In outline: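 Female NMRI mice were infected ip with 10^4 bloodstream-form T. b. brucei STIB795. From day 3 they received ABT 50 mg/kg/day 1 h before ip dosing at 30 mg/kg/day (n=3), in a vehicle of 4% DMSO and 20% Captisol, for 5 days. Blood was sampled at 0.5, 2, 4 and 6 h on day 1. Quantitation was by LC-MS/MS after liquid–liquid extraction with nifedipine as internal standard.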

A short description of data set [9]: Tmax in NMRI mouse at 10 mg/kg, ip measured up to 6 hrs on day 1 by LC-MS/MS analysis. The data set is classed as ADME, organism-based. The conditions noted are these: in vivo. In outline:
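Uninfected female NMRI mice given 10 mg/kg ip at 10 mL/kg in 1% DMSO/99% of 20% (w/v) SBEβ-CD in water, n=3. Tail-vein blood collected into K2EDTA at 0.0833–24 h and diluted 1:1 with water. Extracted with internal standard nifedipine and quantified by LC-MS/MS.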

Data set [10] in a line: Tmax in ABT-treated NMRI mouse at 30 mg/kg, ip measured up to 6 hrs on day 1 by LC-MS/MS analysis. The data set is classed as ADME, organism-based. The conditions noted are these: in vivo, dose 30 mg/kg/day. The procedure, abridged:
(§1)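 Female NMRI mice, infected with STIB795 or uninfected, pretreated with ABT 50 mg/kg po 1 h before 30 mg/kg ip. Vehicle 4% DMSO, 20% Captisol. Tail blood taken at 0.5, 2, 4 and 6 h on day 1 and diluted with water. Liquid–liquid extraction with nifedipine internal standard, then LC-MS/MS.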

The nature of data set [11]: Tmax in ABT-treated NMRI mouse infected with Trypanosoma brucei brucei STIB795 at 30 mg/kg, ip measured up to 6 hrs on day 1 by LC-MS/MS analysis. The conditions noted are these: in vivo, dose 30 mg/kg/day. The format is ADME, organism-based. The procedure, abridged:
as §1

Data set [12] can be described thus: AUC (0 to t) in NMRI mouse at 10 mg/kg, ip measured up to 6 hrs on day 1 by LC-MS/MS analysis. The data set is classed as ADME, organism-based. Also on record: route intraperitoneal, dose 10 mg/kg. The conditions noted are these: in vivo. The procedure, abridged:
(§2)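 Female NMRI mice, uninfected, single ip dose 10 mg/kg at 10 mL/kg in 1% DMSO/99% of 20% (w/v) SBEβ-CD (Captisol) in water. Tail-vein blood into K2EDTA at 0.0833, 0.25, 0.5, 1, 2, 4, 6, 8 and 24 h. Blood diluted 1:1 in water, liquid–liquid extraction with nifedipine internal standard, LC-MS/MS.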

The nature of data set [13]: AUC(0 to t) in ABT-treated NMRI mouse at 30 mg/kg, ip measured up to 6 hrs on day 1 by LC-MS/MS analysis. The data set is classed as ADME, organism-based. Also noted: route intraperitoneal, dose 30 mg/kg/day, time <=6. Particulars: in vivo. In outline: (§3)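 Uninfected female NMRI mice (n=3), oral 1-aminobenzotriazole 50 mg/kg/day 1 h before each ip dose of 30 mg/kg/day (0.2 mL; vehicle 4% DMSO, 20% Captisol). Blood sampled at 0.5, 2, 4 and 6 h on day 1. Samples processed by liquid–liquid extraction with nifedipine internal standard, then LC-MS/MS.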

A short description of data set [14]: AUC(0 to t) in ABT-treated NMRI mouse infected with Trypanosoma brucei brucei STIB795 at 30 mg/kg, ip measured up to 6 hrs on day 1 by LC-MS/MS analysis. The data set is classed as ADME, organism-based. The conditions noted are these: in vivo. Also on record: route intraperitoneal, dose 30 mg/kg/day, time <=6. The procedure, abridged:
(§4)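 Female NMRI mice infected ip with 10^4 bloodstream T. b. brucei STIB795 in TDB glucose. Dosing began day 3 after infection with parasitemia confirmed (n=3): oral ABT 50 mg/kg 1 h before ip 30 mg/kg (0.2 mL; 4% DMSO, 20% Captisol). Blood taken at 0.5, 2, 4, 6 h on day 1, extracted with nifedipine internal standard, LC-MS/MS.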

The nature of data set [15]: AUC in NMRI mouse at 10 mg/kg, ip measured up to 6 hrs on day 1 by LC-MS/MS analysis. The data set is classed as ADME, organism-based. Also on record: route intraperitoneal, dose 10 mg/kg. Particulars: in vivo. The procedure, abridged: as §2
Data set [16] in a line: AUC in ABT-treated NMRI mouse at 30 mg/kg, ip measured up to 6 hrs on day 1 by LC-MS/MS analysis. The conditions noted are these: in vivo. The data set is classed as ADME, organism-based. Also noted: route intraperitoneal, dose 30 mg/kg/day, time <=6. In outline:
as §3

Data set [17] is described as follows: AUC in ABT-treated NMRI mouse infected with Trypanosoma brucei brucei STIB795 at 30 mg/kg, ip measured up to 6 hrs on day 1 by LC-MS/MS analysis. The format is ADME, organism-based. Also noted: route intraperitoneal, dose 30 mg/kg/day, time <=6. Particulars: in vivo. The procedure, abridged:
as §4

SMILES strings stand for the structures.

Turning to `FC(F)(F)CNc1nc(Nc2ccsc2)nc2[nH]cnc12`, the logD in data set [1] turned out to be 3.1.

In [1], `Cn1nccc1Nc1nc(NCC(F)(F)F)c2nc[nH]c2n1` registered a logD of 1.9. Besides, the Papp was 5.8 10^-6 cm/s in data set [2] and 44 10^-6 cm/s in [3]. Also, the figures for the Drug recovery in data set [4] and in data set [5] were 87% and 102%, respectively. Besides, the Cmax in [6] came out at 11.8 µM; in data set [7], 15767 ng/mL; in data set [8], 17267 ng/mL. Besides, the Tmax in data set [9] worked out at 15 min; in [10], 30 min; in [11], 30 min. Moreover, the AUCt in data set [12] amounted to 5340 ng·h/mL; in [13] it was 51799 ng·h/mL; in [14], 77666 ng·h/mL. The AUC in data set [15] was 5350 ng·h/mL; in [16], 52521 ng·h/mL; in data set [17] it was 83443 ng·h/mL.
